Compound activity as filed in PubChem BioAssay.
697 NFkB inh = inhibitors of the PMA/ionomycin-induced NF-kB reporter in 697 B cells. inhibition, % at 4 µM. hit rate 0.33% among 330,000. 697 B-cell NF-kB luciferase reporter, 16 h; in the data active = inhibition above about 35%
aSyn 5UTR inh = 5' untranslated region of α-synuclein, MLPCN primary screen. inhibition, % (tested at 7.5 µM). hit rate 0.82% among 300,000. alpha-synuclein 5'UTR reporter, inhibitor activity; in the data active = inhibition above about 60%;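 note: H4 neuroglioblastoma cells stably carrying SNCA 5'UTR luciferase fusion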
Mdm2 MdmX PPI = inhibitors of human Mdm2/MdmX interaction | O15151+Q00987 | SaOS-2 split-luciferase Mdm2/MdmX complementation, luminescence | inhibition, % at 8 µM | hit rate 3% among 330,000 | AID 485346;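 active = inhibition of at least 50% at 8 µM in the primary screen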
VIM-2 inh = blocks Pseudomonas aeruginosa VIM-2 metallo-beta-lactamase. purified VIM-2, nitrocefin hydrolysis, epi-absorbance fluorescence. inhibition, % at 5.6 µM. hit rate 0.89% among 290,000. AID 1527;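 active = inhibition above the mean of all tested compounds plus 3 SD, cutoff set per screening run, cut at about 7.5% in these data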;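 note: red hydrolysis product quenches plate fluorescence so inhibitors raise well fluorescence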
Jurkat NFkB inh = lowers PMA/ionomycin-induced NF-kB signal in Jurkat cells | hit rate 0.53% among 330,000 | PMA/ionomycin-induced NF-kB luciferase reporter, luminescence | inhibition, % at 4 µM; in the data active = inhibition above about 50%
IMP-1 inh = blocks Pseudomonas aeruginosa IMP-1 metallo-beta-lactamase; purified IMP-1, nitrocefin hydrolysis, epi-absorbance fluorescence; inhibition, % at 5.6 µM; hit rate 0.45% among 290,000;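 active = inhibition above the mean plus 3 SD of all compounds in the same screening run, cut at about 4.5% in these data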
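System: purified IMP-1; amount: IMP-1 0.2 nM before substrate addition; compound: single dose, 5.6 µM; times: 25 °C, 15 min preincubation, 25 min reaction; signal: Epi-absorbance via hydrolysed-nitrocefin quenching of white-plate fluorescence, 480/530 nm, EDTA stop; benchmarks: DMSO with and without IMP-1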
Mdm2 MdmX conf = human Mdm2/MdmX binding inhibition, confirmed; AID 489028; hit rate 55% among 10,000; luminescent assay; inhibition, % at 8 µM; shares compounds with Mdm2 MdmX PPI; in the data active = inhibition above about 40%
FLuc counter = counter-screen for Mdm2/MdmX inhibitors: full-length luciferase; hit rate 77% among 6,200; inhibition, % at 8 µM; SaOS-2 full-length luciferase counterscreen, luminescence; shares compounds with Mdm2 MdmX PPI;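 active = mean inhibition at 8 µM reaching about 37%, which flags the compound as non-specific, limit read from the data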;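 note: p53-null SaOS-2 cells with luciferase driven by a doxycycline-inducible promoter; compound on cells about two nights before reading with doxycycline added after day one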
A number is an active result; - = inactive; ? = inconclusive; . = not tested or not shown. The list is not random: actives were taken first. Their share in the collection is about 4.7%.

SMILES | 697 NFkB inh | aSyn 5UTR inh | Mdm2 MdmX PPI | VIM-2 inh | Jurkat NFkB inh | IMP-1 inh | Mdm2 MdmX conf | FLuc counter
O=C(CSc1nc2ccccc2c(=O)n1CCCN1CCOCC1)Nc1ccc(F)c(Cl)c1 | - | . | 52 | . | - | . | - | .
CCCCCC(=O)Nc1cccc(C2=NOC3(C2)C[C@@H](C(N)=O)N(C(=O)CC(c2ccccc2)c2ccccc2)C3)c1 (some centres not stated) | - | - | 53 | . | - | . | 48 | 65
COc1ccc(CNC(=O)Cc2csc(Nc3nc(=S)[nH]c4ccccc34)n2)cc1 | - | - | - | - | - | - | . | .
Cc1ccc(O)c(NC(=S)NC(=O)c2ccc(-c3ccc(Cl)cc3)o2)c1 | - | - | 51 | - | - | - | - | .
O=C(/C=C/c1ccccc1)NC(NC(=S)Nc1cccc(Cl)c1)C(Cl)(Cl)Cl (configuration not stated) | - | - | 98 | - | - | - | 68 | -
Cc1ccc(NC(=O)COc2ccc(/C=C3/SC(=Nc4ccccc4)N(Cc4cccnc4)C3=O)cc2)cc1 | - | - | 51 | - | - | - | - | .
Cc1ccc(S(=O)(=O)NCC(=O)OCC(=O)NCc2cccs2)cc1 | - | - | - | . | - | . | . | .
CCOc1cc(N(CC)CC)ccc1/C=C(/C#N)c1nc2ccccc2[nH]1 | - | - | 50.6 | - | - | - | 47.4 | 91.8
Cc1[nH]c2ccccc2c1/C=C/c1nc2ccccc2c(=O)n1-c1cccc([N+](=O)[O-])c1 | - | - | 70 | - | - | - | - | .
CN1CCN(C2Cc3cc(Cl)ccc3Sc3cc(F)ccc32)CC1 (configuration not stated) | - | 100.8 | 53.9 | . | - | . | - | .
CCN(CC)c1ccc2cc(C(N)=O)c(=O)oc2c1 | - | - | - | - | - | - | . | .
CSc1ncc(C(=O)Nc2cccnc2)c(C(F)(F)F)n1 | - | - | - | - | - | - | . | .
CC(C)(C)Nc1nc(N2CCCC2)nc(N2CCCC2)n1 | - | 68 | 55 | - | - | - | - | .
Cc1ccc(NC(=O)CSc2nc3ccccc3c(=O)n2CCCN2CCCCC2)cc1Cl | - | - | 100 | - | - | - | 78 | 55
O=C(Nc1nc(-c2ccccn2)cs1)c1ccccc1-n1cnnn1 | - | 98 | 72 | - | - | - | 75 | -
CC(=O)Nc1ccc(NC(=O)CSc2nc3ccccc3c(=O)n2CCCN2CCOCC2)cc1 | - | . | - | . | - | . | . | .
CC/C(=C(\c1ccccc1)c1ccc(OCCN(C)C)cc1)c1ccccc1 | - | - | 58 | . | - | . | - | .
CCCCN(C)CCCNC(=O)c1cc(-c2cccnc2)nc2ccccc12 | - | - | - | - | - | - | . | .
COc1ccc(/C=N/n2cncn2)cc1Cn1cc([N+](=O)[O-])cn1 | - | - | - | - | - | - | . | .
COc1ccccc1-c1cc(-c2ccccc2)nc(SC(C(N)=O)c2ccccc2)c1C#N (configuration not stated) | - | - | 93 | - | - | - | 58 | -
CCOc1ccc(OCCC(=O)OCC(=O)Nc2cc(OCC)c(N3CCOCC3)cc2OCC)cc1 | - | - | 50.2 | . | - | . | 43.6 | 53.7
CC(=O)c1ccc(Nc2cc(C)nc3ccccc23)cc1 | - | - | 59 | - | - | - | 50 | 61
CCCCNC1c2ccccc2C(=O)N1Cc1ccccc1 (configuration not stated) | - | - | - | - | - | - | . | .
CC[n+]1c(/C=C/N(C)c2ccccc2)oc2ccc(Cl)cc21 | - | - | - | - | - | - | . | .
CC(C)(C)NC(=O)Cn1nnc(-c2ccccc2NC(=O)c2cnccn2)n1 | - | - | - | - | - | - | . | .
SMILES | 697 NFkB inh | aSyn 5UTR inh | Mdm2 MdmX PPI | VIM-2 inh | Jurkat NFkB inh | IMP-1 inh | Mdm2 MdmX conf | FLuc counter
CCCCNC(=O)C1c2ccccc2Oc2ccccc21 | - | - | - | - | - | - | . | .
COc1ccc(-c2cc3c(=O)n(CC(=O)NCc4ccc(C)cc4)ncn3n2)cc1 | - | - | 94.8 | - | - | - | - | .
C[C@H](CO)N1C[C@H](C)[C@@H](CN(C)S(=O)(=O)c2ccc(F)cc2)Oc2ccc(NS(=O)(=O)c3ccccc3)cc2C1=O | - | . | - | . | - | . | . | .
COC(=O)c1ccc2c(c1)c(-c1ccccc1)c(-c1ccccc1)n2C | - | . | - | . | . | . | . | .
O=C(Nc1ccc2[nH]c(=S)sc2c1)c1ccccc1 | - | - | - | - | - | - | . | .
CC(=O)c1cccc(NC(=O)C(C)OC(=O)/C=C/c2cccs2)c1 (configuration not stated) | - | . | - | . | - | . | . | .
COc1ccc(-c2cc(=O)oc3c(C)c(OCC(=O)Nc4cccnc4)ccc23)cc1 | - | - | 51.4 | - | - | 6.7 | - | .
COc1ccccc1C(=O)N(Cc1ccc(Cl)cc1)C1CCS(=O)(=O)C1 (configuration not stated) | - | - | - | - | - | - | . | .
COc1ccccc1N(CC(=O)Nc1ccccc1C(F)(F)F)S(=O)(=O)c1cccs1 | - | . | - | . | - | . | . | .
COc1ccccc1/C=C/C(=O)c1c2c(c(C)[nH]c1=O)CCCC2 | - | - | 85 | - | - | - | 99 | 56
COc1ccc(C(=O)NNc2ccccc2)cc1 | - | - | - | - | - | - | . | .
CCOC(=O)CN(C(=O)c1snc(C(N)=O)c1N)C(C(=O)NC1CCCCC1)c1ccc(F)cc1 (configuration not stated) | - | - | - | - | - | - | . | .
CCOC(=O)c1ccc(-c2ccc(C3Nc4ccccc4C(=O)N3O)o2)cc1 (configuration not stated) | - | - | 72.4 | - | - | - | 62.5 | 58.0
O=C(NCc1ccccc1Cl)c1cc(=O)[nH]c2ccccc12 | - | - | - | - | - | - | . | .
COc1ccc(-c2nc3ccccc3c(=O)[nH]2)cc1 | - | - | - | - | - | - | . | .
COCCCn1c(=N)c(C(N)=S)cc2c(=O)n3cccc(C)c3nc21 | - | - | - | . | - | . | . | .
O=C(NC(Cc1c[nH]c2ccccc12)C(=O)NCc1ccc(F)cc1)OCc1ccccc1 (configuration not stated) | - | - | - | - | - | - | . | .
O=C(NNC(=O)C12CC3CC(CC(C3)C1)C2)c1ccccc1O | - | . | 53 | . | - | . | - | .
CC(=O)NS(=O)(=O)c1ccc(NC(=O)/C=C/c2cn(-c3ccccc3)nc2-c2ccccc2)cc1 | - | - | - | - | - | - | . | .
COc1ccc2sc(-c3ccccc3OC)c(-c3ccc(OCCN(C)C)cc3)c2c1 | - | . | - | . | . | . | . | .
CC1(C)CC2CC(C)(CN2S(=O)(=O)c2ccc(F)cc2F)C1 (configuration not stated) | - | . | - | . | - | . | . | .
CC(C)Cc1nc2oc3c(Cl)ncnc3c2c2c1CCCC2 | - | - | 68 | - | - | - | - | .
CCCOc1ccc(C(=O)NNC(=S)NC(=O)c2ccco2)cc1 | - | ? | 51 | - | - | - | - | 52
CCOc1ccc(-c2csc(/C(C#N)=C\c3ccc(O)c([N+](=O)[O-])c3)n2)cc1 | - | - | 96 | - | - | - | 83 | 52
COc1cc(-c2noc(CCCC(=O)Nc3ccc(C(N)=O)cc3)n2)cc(OC)c1OC | - | - | - | - | - | - | . | .
